The text below walks through data of ChEMBL document CHEMBL4725448, “Substituted Azabicyclo[2.2.1]heptanes as Selective Orexin-1 Antagonists: Discovery of JNJ-54717793” (ACS Med Chem Lett, 2020).

Where only a bound is given, the exact number is not on record here.

A short description of data set [1]: Oral bioavailability in rat at 5 mg/kg. Type of data set: ADME, organism-based. The note with it: in vivo.
Data set [2] can be described thus: Cmax in mouse at 1 mg/kg, iv and 5 mg/kg, po. The note with it: in vivo. Details: dose 5 mg/kg. Format: ADME, organism-based.
Data set [3] is described as follows: AUC (0 to 24 hrs) in rat assessed as NOAEL at 200 mg/kg/day, po administered as repeated dose for 13 days. The note with it: in vivo. Format: ADME, organism-based. Details: route oral, time 13 day, dose 200 mg/kg/day.
A short description of data set [4]: Protein binding in human plasma assessed as free fraction. Type of data set: ADME, cell-free.
A further data set concerns the target T1, PXR (NR1I2) (Homo sapiens, UniProt O75469).
T1 sequence (O75469 whole entry): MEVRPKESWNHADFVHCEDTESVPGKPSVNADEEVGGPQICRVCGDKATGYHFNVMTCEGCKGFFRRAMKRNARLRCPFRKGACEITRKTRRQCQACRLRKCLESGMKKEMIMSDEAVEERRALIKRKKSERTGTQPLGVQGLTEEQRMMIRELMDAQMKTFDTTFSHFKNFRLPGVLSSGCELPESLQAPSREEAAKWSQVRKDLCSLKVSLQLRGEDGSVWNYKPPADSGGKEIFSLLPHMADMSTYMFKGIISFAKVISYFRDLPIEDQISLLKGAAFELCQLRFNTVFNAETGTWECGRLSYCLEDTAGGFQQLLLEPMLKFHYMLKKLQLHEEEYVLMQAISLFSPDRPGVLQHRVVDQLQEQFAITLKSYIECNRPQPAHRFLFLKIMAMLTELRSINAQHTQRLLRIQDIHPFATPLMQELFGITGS
As to the kind of experiment: Induction of human PXR at 10 uM relative to control. Format: ADME. The note with it: read-out: Activity. The essentials:
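Human PXR activation as an indirect measure of CYP3A4 induction, at 10 μM, expressed as % of rifampicin control activation.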

Data set [5] is described as follows: Cmax in mouse assessed as NOAEL at 200 mg/kg/day, po administered as repeated dose for 13 days. Type of data set: ADME, organism-based. Also on record: route oral, dose 200 mg/kg/day, time 13 day. As to conditions: in vivo.
Data set [6] is described as follows: Cmax in primate. Format: ADME. The note with it: primates.
The nature of data set [7]: […] clearance in mouse at 1 mg/kg, iv and 5 mg/kg, po. Format: ADME, organism-based. The note with it: in vivo.
Data set [8] in a line: […] clearance in rat at 1 mg/kg, iv and 5 mg/kg, po. Type of data set: ADME, organism-based. The note with it: in vivo.
Data set [9] in a line: Permeability across basolateral to apical side in MDCK cells. Type of data set: ADME, cell-based, Canis lupus familiaris. As to conditions: dog.
Data set [10] can be described thus: AUC (0 to 24 hrs) in mouse assessed as NOAEL at 200 mg/kg/day, po administered as repeated dose for 13 days. Format: ADME, organism-based. Details: route oral, dose 200 mg/kg/day, time 13 day. As to conditions: in vivo.
The nature of data set [11]: Protein binding in dog plasma assessed as free fraction. Type of data set: ADME, cell-free, Canis lupus familiaris.
A short description of data set [12]: Volume of distribution at steady state in rat at 1 mg/kg, iv and 5 mg/kg, po. Type of data set: ADME, organism-based. The note with it: in vivo, read-out: Vdss.
Data set [13] can be described thus: Cmax in rat at 1 mg/kg, iv and 5 mg/kg, po. Also on record: dose 5 mg/kg. Format: ADME, organism-based. As to conditions: in vivo.
Data set [14] in a line: Dissociation constant, pKa of the compound. Format: physicochemical.
A short description of data set [15]: Permeability across apical to basolateral side in MDCK cells. Type of data set: ADME, cell-based, Canis lupus familiaris. The note with it: dog.
Data set [16] in a line: […] clearance in dog at 0.5 mg/kg, iv and […], po. Type of data set: ADME, organism-based, Canis lupus familiaris. The note with it: in vivo, dose 2.5 mg/kg.
A short description of data set [17]: Drug concentration in Sprague-Dawley rat brain at 10 mg/kg, po after 0.5 hrs by LC-MS/MS analysis. Type of data set: ADME, organism-based. The note with it: read-out: Ct. The essentials: (§1)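 Brain and plasma levels (ng/mL) sampled 0.5 h after oral dosing at 10 or 30 mg/kg, alongside the ex vivo tenia tecta occupancy study.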
Data set [18] in a line: Ex vivo receptor occupancy at OX1R in Sprague-Dawley rat brain tenia tecta using [3H]SB-674042 labelling at 10 mg/kg, po measured after 0.5 hrs by autoradiography. Type of data set: functional. The essentials:
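Rats received a single oral dose, and OX1R occupancy was measured by ex vivo binding autoradiography in brain tenia tecta sections at 0.5, 2 and 6 h after dosing. Occupancy is expressed as percent. Brain and plasma drug levels (ng/mL) were also sampled at the 0.5 h time point.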

A short description of data set [19]: Ex vivo receptor occupancy at OX1R in Sprague-Dawley rat brain tenia tecta using [3H]SB-674042 labelling at 30 mg/kg, po measured after 0.5 hrs by autoradiography. Type of data set: functional. The essentials:
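Ex vivo OX1R binding autoradiography in rat tenia tecta after a 30 mg/kg po dose; percent occupancy read at 0.5 and 2 h.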

A short description of data set [20]: Drug concentration in Sprague-Dawley rat brain at 30 mg/kg, po after 0.5 hrs by LC-MS/MS analysis. Format: ADME, organism-based. As to conditions: read-out: Ct. Summed up: as §1
A short description of data set [21]: Clearance in dog at 0.5 mg/kg, iv and […], po. Type of data set: ADME, organism-based, Canis lupus familiaris. The note with it: in vivo, dose 2.5 mg/kg.
Data set [22] is described as follows: Lipophilicity, logD of the compound at pH 7.4. Type of data set: physicochemical. The note with it: buffer.

One may read the Cmax as the peak of the concentration-time curve. One may read the AUC as the area under the concentration-time curve, a measure of exposure. One may read the fraction unbound as free concentration divided by total concentration. Broadly, the Papp B→A is the apparent permeability from the basolateral to the apical side of a cell layer. What is called pKa is the negative logarithm of the acid dissociation constant. Lower therefore signals a stronger acid or weaker base. For orientation: Papp A→B means how fast a substance crosses the layer from the apical side. Higher therefore signals fast passage. In general, logD refers to lipophilicity at a set pH, counting ionised and neutral species. Read a low logD as a more hydrophilic compound. `O=C(c1cccc(F)c1-c1ncccn1)N1[C@@H]2CC[C@H]1[C@H](Nc1cnc(C(F)(F)F)cn1)C2`: the bioavailability in data set [1] amounted to 119%. Moreover, the Cmax in [2] turned out to be 1500 ng/mL; in data set [5], 24800 ng/mL; in [6], 349 ng/mL; in data set [13], 1370 ng/mL. Further, the AUC at 312 h in data set [3] was 36200 ng·h/mL; in [10], 84100 ng·h/mL. Further, the fraction unbound in [4] came out at 0.2; in data set [11] it was 0.21. Moreover, the activity at 10 µM on PXR (NR1I2) was determined as 29%. In addition, the clearance in [7] is 29 mL/min/kg; in data set [8], 17 mL/min/kg; in data set [16], 4.8 mL/min/kg; in data set [21], 0.9 mL/min/kg. This compound displayed a Papp B→A in data set [9] of 64.4 ×10⁻⁶ cm/s. The Vd in data set [12] amounted to 1.4 L/kg. Also, in [14], the pKa was less than 2. The same compound had a Papp A→B in data set [15] of 1.95 ×10⁻⁶ cm/s. The concentration at 0.5 h in data set [17] turned out to be 188 ng/mL; in [20], 687 ng/mL. In addition, the Activity in data set [18] is 70%; in data set [19] it was 100%. In data set [22], this compound gave a logD of 2.18.
